Key:
[1] = melting temperature; fluorescence melt of hairpins on a sequencing array, two-state fit, raised by 9.35 °C to match UV melts; details: sodium 0.088 M
Summary of the method: (§1)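 On a sequenced MiSeq flow cell, library hairpins with annealed Cy3 and quencher oligos were imaged for Cy3 fluorescence in 2.5 °C steps up to 60 °C, in 50 mM Na-HEPES pH 8.0, 25 mM NaCl. Normalisation used pre-quench Cy3 and control constructs. Bootstrapped two-state fits gave melting temperature and folding enthalpy, combined by inverse variance across four replicates and with fitted temperatures raised by 9.35 °C to match UV melts.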

[2] = folding enthalpy; higher = less favourable; fluorescence melt of hairpins on a sequencing array, two-state fit; details: sodium 0.088 M
Summary of the method: as §1

| Sequence | Tm [1] | folding enthalpy [2] |
| --- | --- | --- |
| GTCAGGGGAAACCCTGGC (.(((((....))))).) | 53.6 °C | -27.7 kcal/mol |
| GTCAGGGGAAACTCTGGC (.(((.(....).))).) | 36.4 °C | -24.5 kcal/mol |
| GTCAGTGGAAACACTGAC (((((((....))))))) | 64.5 °C | -47.6 kcal/mol |
| GTCAGTGGAAACATTGAC ((((.((....)).)))) | 45.3 °C | -29.2 kcal/mol |
| GTCAGTGGAAACGCTGAC (((((.(....).))))) | 54.2 °C | -40.5 kcal/mol |
| GTCATAACGAAAGTTGAC (((..(((....)))))) | 37.2 °C | -24.4 kcal/mol |
| GTCATACGAAAGTACGAC (((.(((....))).))) | 42.9 °C | -28.7 kcal/mol |
| GTCATATCGAAAGATGAC (((..(((....)))))) | 37.1 °C | -26.1 kcal/mol |
| GTCATCCGAAAGGAAGAC (((.(((....))).))) | 49.3 °C | -29.9 kcal/mol |
| GTCATCGAAAGATTAGAC ((((((....)))..))) | 32.2 °C | -14 kcal/mol |
| GTCATCGGAAACGACGAC (((.(((....))).))) | 43.2 °C | -29.7 kcal/mol |
| GTCATCGGAAACGATGAC (((((((....))))))) | 67.8 °C | -40 kcal/mol |
| GTCATGGGAAACCACGAC (((.(((....))).))) | 39.9 °C | -31.9 kcal/mol |
| GTCATGGGAAACCATGGC (.(((((....))))).) | 53.2 °C | -24.1 kcal/mol |
| GTCATGGGAAACCGTGAC ((((.((....)).)))) | 52.9 °C | -42.3 kcal/mol |
| GTCATGGGAAACTGTGAC ((((..(....)..)))) | 39.1 °C | -32.9 kcal/mol |
| GTCATTCCGAAAGGAGAC (((..(((....)))))) | 29.2 °C | -10.2 kcal/mol |
| GTCATTGAAAAATGAC ((((((....)))))) | 51.9 °C | -38.6 kcal/mol |
| GTCATTGGAAACGATGAC (((((.(....).))))) | 46.7 °C | -41.1 kcal/mol |
| GTCCAACCGAAAGGTGAC (((..(((....)))))) | 37.2 °C | -16.3 kcal/mol |
| GTCCAACGAAAGTTAGAC (((.(((....))).))) | 38.5 °C | -29.6 kcal/mol |
| GTCCACCGAAAGGTAGAC (((.(((....))).))) | 47.4 °C | -26.4 kcal/mol |
| GTCCACCGAAAGGTGAC (((.(((....)))))) | 46.1 °C | -12.5 kcal/mol |

| Sequence | Tm [1] | folding enthalpy [2] |
| --- | --- | --- |
| GTCCACGAAAGTGCAGAC ((((((....)))..))) | 36.2 °C | -16.5 kcal/mol |
| GTCCACGAAAGTGCGAC ((((((....))).))) | 50.9 °C | -22.8 kcal/mol |
| GTCCACGAAAGTGCGGAC ((((((....)))..))) | 45 °C | -17.4 kcal/mol |
| GTCCACGAAAGTGTGAC ((((((....))).))) | 50.4 °C | -22.4 kcal/mol |
| GTCCACGGAAACGTAGAC (((.(((....))).))) | 41 °C | -26.6 kcal/mol |
| GTCCACGGAAACGTGAAC ((.((((....)))).)) | 45.5 °C | -18.1 kcal/mol |
| GTCCAGACGAAAGTCGAC (((..(((....)))))) | 36.9 °C | -11.1 kcal/mol |
| GTCCAGGCGAAAGCCGAC (((..(((....)))))) | 37 °C | -9.61 kcal/mol |
| GTCCAGTCGAAAGACGAC (((..(((....)))))) | 34.8 °C | -15 kcal/mol |
| GTCCATCGAAAGATAGAC (((.(((....))).))) | 35.2 °C | -30.5 kcal/mol |
| GTCCATCGAAAGATGAC (((.(((....)))))) | 42.5 °C | -16.9 kcal/mol |
| GTCCATGGAAACACGGAC ((((.((....)).)))) | 42.1 °C | -25 kcal/mol |
| GTCCATGGAAACATGGGC (.(((((....))))).) | 54 °C | -42.9 kcal/mol |
| GTCCCACCGAAAGGTGAC (((..(((....)))))) | 27 °C | -8.32 kcal/mol |
| GTCCCAGCGAAAGCTGAC (((..(((....)))))) | 22.4 °C | -8.81 kcal/mol |
| GTCCCAGGAAACTGGAAC ((.((((....)))).)) | 35.8 °C | -22 kcal/mol |
| GTCCCAGGAAACTGGGAC (((((((....))))))) | 68.8 °C | -35.7 kcal/mol |
| GTCCCCCCGAAAGGGGAC (((..(((....)))))) | 59.5 °C | -16.9 kcal/mol |
| GTCCCCCGAAAGGGTGAC (((.(((....))).))) | 52.5 °C | -28.1 kcal/mol |
| GTCCCCGAAAGGGACGAC ((((((....)))..))) | 69.3 °C | -18 kcal/mol |
| GTCCCCGAAAGGGGAGAC ((((((....)))..))) | 54.2 °C | -8.25 kcal/mol |
| GTCCCCGAAAGGGTGGAC ((((((....)))..))) | 48.9 °C | -14.8 kcal/mol |
| GTCCCCGAAAGGGTTGAC ((((((....)))..))) | 33.7 °C | -15.3 kcal/mol |

| Sequence | Tm [1] | folding enthalpy [2] |
| --- | --- | --- |
| GTCCCGGGAAACCAGGAC ((((.((....)).)))) | 46 °C | -22.7 kcal/mol |
| GTCCGAGGAAACTCGGGC (.(((((....))))).) | 59.5 °C | -30.3 kcal/mol |
| GTCCGATCGAAAGATGAC (((..(((....)))))) | 28.3 °C | -10.7 kcal/mol |
| GTCCGCCGAAAGGCGAC (((.(((....)))))) | 52.5 °C | -9.54 kcal/mol |
| GTCCGCGAAAGCGAGAC ((((((....))).))) | 59.2 °C | -14.2 kcal/mol |
| GTCCGCGAAAGCGATGAC ((((((....)))..))) | 38.3 °C | -15.9 kcal/mol |
| GTCCGCGAAAGCGCAGAC ((((((....)))..))) | 40.8 °C | -14.6 kcal/mol |
| GTCCGCGAAAGCGGGGAC ((((((....)))..))) | 47.3 °C | -8.28 kcal/mol |
| GTCCGCGAAAGCGTCGAC ((((((....)))..))) | 37.2 °C | -13.3 kcal/mol |
| GTCCGCGGAAACGCGAAC ((.((((....)))).)) | 50.9 °C | -16.5 kcal/mol |
| GTCCGCGGAAACGTGGGC (.((.((....)).)).) | 53 °C | -26.5 kcal/mol |
| GTCCGGACGAAAGTCGAC (((..(((....)))))) | 35.5 °C | -14 kcal/mol |
| GTCCGGGGAAACCCGGGC (.(((((....))))).) | 65 °C | -21.6 kcal/mol |
| GTCCGTCGAAAGACAGAC (((.(((....))).))) | 47 °C | -22.3 kcal/mol |
| GTCCTACGAAAGTAGAC (((.(((....)))))) | 39.6 °C | -18.1 kcal/mol |
| GTCCTAGCGAAAGCTGAC (((..(((....)))))) | 31.5 °C | -12.7 kcal/mol |
| GTCCTCCGAAAGGATGAC (((.(((....))).))) | 48.6 °C | -30.7 kcal/mol |
| GTCCTCGAAAGAGAGGAC ((((((....)))..))) | 52.9 °C | -30.2 kcal/mol |
| GTCCTCGAAAGAGCGGAC ((((((....)))..))) | 36.1 °C | -22.1 kcal/mol |
| GTCCTCGAAAGAGGTGAC ((((((....)))..))) | 35.5 °C | -11.6 kcal/mol |
| GTCCTCGAAAGAGTGGAC ((((((....)))..))) | 41.6 °C | -23.6 kcal/mol |
| GTCCTCGGAAACGAGAAC ((.((((....)))).)) | 39.7 °C | -20.7 kcal/mol |
| GTCCTGGGAAACCAGGGC (.(((((....))))).) | 56.9 °C | -35.5 kcal/mol |

| Sequence | Tm [1] | folding enthalpy [2] |
| --- | --- | --- |
| GTCCTTCGAAAGAAGAC (((.(((....)))))) | 36.7 °C | -18.3 kcal/mol |
| GTCCTTTCGAAAGAAGAC (((..(((....)))))) | 28.5 °C | -15.3 kcal/mol |
| GTCGAACCGAAAGGTGAC (((..(((....)))))) | 42 °C | -18 kcal/mol |
| GTCGAAGGAAACTTCGGC (.(((((....))))).) | 51.3 °C | -43.1 kcal/mol |
| GTCGACGAAAGTCCGGAC ((((((....)))..))) | 37 °C | -18.1 kcal/mol |
| GTCGACGAAAGTCCTGAC ((((((....)))..))) | 31.6 °C | -12.9 kcal/mol |
| GTCGACGAAAGTCGGGAC ((((((....)))..))) | 39.1 °C | -10.5 kcal/mol |
| GTCGACGAAAGTCGTGAC ((((((....)))..))) | 43.6 °C | -10 kcal/mol |
| GTCGAGCGAAAGCTGAC (((.(((....)))))) | 57.7 °C | -20 kcal/mol |
| GTCGATCCGAAAGGAGAC (((..(((....)))))) | 40 °C | -22.7 kcal/mol |
| GTCGCAGAAATGCGAC ((((((....)))))) | 69.1 °C | -38.1 kcal/mol |
| GTCGCAGGAAACTGTGAC (((.(((....))).))) | 53.9 °C | -42.4 kcal/mol |
| GTCGCCCGAAAGGGGAC (((.(((....)))))) | 55.2 °C | -21.4 kcal/mol |
| GTCGCCGAAAGGCACGAC ((((((....)))..))) | 48.4 °C | -15.6 kcal/mol |
| GTCGCCGAAAGGCAGGAC ((((((....)))..))) | 50.4 °C | -13.1 kcal/mol |
| GTCGCCGAAAGGCTAGAC ((((((....)))..))) | 47.1 °C | -16.8 kcal/mol |
| GTCGCCGAAAGGCTGAC ((((((....))).))) | 57.1 °C | -17.8 kcal/mol |
| GTCGCCGGAAACGACGAC ((((.((....)).)))) | 57.5 °C | -43.5 kcal/mol |
| GTCGCGACGAAAGTCGAC (((..(((....)))))) | 38.2 °C | -8.29 kcal/mol |
| GTCGCGCCGAAAGGCGAC (((..(((....)))))) | 43 °C | -7.69 kcal/mol |
| GTCGCGCGAAAGCGGAC (((.(((....)))))) | 56.5 °C | -15.4 kcal/mol |
| GTCGCGGGAAACCACGAC ((((.((....)).)))) | 53.4 °C | -43.8 kcal/mol |
